The list is not random: actives were taken first. Their share in the collection is about 1.7%.
Rtt109 HAT inh = inhibitors of C. albicans Rtt109/Vps75 HAT, primary screen, biochemical, ThioGlo CoA-SH fluorescence, plate reader; Histone acetyltransferase RTT109 (Candida albicans (strain SC5314 / ATCC MYA-2876)), …; purified Rtt109/Vps75, 4 h; inhibition, % at 34.9 µM; 330,000 compounds, 0.16% hits; AID 540336, 2011;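 active = inhibition of at least 50% in every replicate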
Target sequence (Q5AAJ8 whole entry, looked up): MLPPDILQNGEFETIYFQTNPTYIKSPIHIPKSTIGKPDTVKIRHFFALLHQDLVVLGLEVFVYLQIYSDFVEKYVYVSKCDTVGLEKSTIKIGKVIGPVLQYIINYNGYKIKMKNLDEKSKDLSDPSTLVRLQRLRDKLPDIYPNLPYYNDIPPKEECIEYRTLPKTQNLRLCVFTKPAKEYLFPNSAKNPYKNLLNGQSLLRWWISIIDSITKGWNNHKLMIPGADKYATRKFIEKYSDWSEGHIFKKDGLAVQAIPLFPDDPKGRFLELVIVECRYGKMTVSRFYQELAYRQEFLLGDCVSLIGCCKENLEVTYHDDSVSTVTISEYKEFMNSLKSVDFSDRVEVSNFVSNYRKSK
PfHsp90 yeast 2 = growth inhibition of PfHsp90-expressing yeast, primary screen, antimalarial PfHsp90 inhibitor project, S. cerevisiae, BacTiter-Glo luminescence, single point, set 2. BacTiter-Glo ATP, 48 h; yeast lacking PDR1 and PDR3 efflux regulators. inhibition, % at 9.4 µM. 310,000 compounds, 0.32% hits;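 active = every replicate shows inhibition above about 80%, whatever the replicate mean, limit read from the data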;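 note: 0% = DMSO neutral controls and 100% = 20 µM radicicol positive controls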
PglD inh = C. jejuni PglD acetyltransferase inhibitors, primary screen, biochemical, DTNB colorimetric, single point. purified PglD enzyme, DTNB colorimetric CoA detection. inhibition, % at 12.5 µM. 360,000 compounds, 0.098% hits; in the data active = inhibition above about 16%, passing the limit was not always enough
CSC inhib = cancer stem cell viability inhibitors, primary screen, luminescence; 300,000 compounds, 1.1% hits; cancer stem cell-like cells viability; inhibition, % at 7.5 µM; in the data active = inhibition above about 75%; tested in HMLE shEcad cells
FN deposition inh = inhibitors of fibronectin matrix deposition, primary screen, AH1F cells, Alexa488-fibronectin fluorescence, plate reader | AH1F fibroblasts, overnight | inhibition, % at 12.6 µM | 350,000 compounds, 0.086% hits;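 active = mean inhibition across replicates of 30% or more, regardless of how many single replicates reach that level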;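 note: positive control wells lacked labelled fibronectin entirely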
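Measured by – fluorescence 485/525 nm · System – AH1F fibroblast monolayer, labelled fibronectin deposition · Amount – 10000 cells per well · Buffer or medium – serum-reduced DMEM (2% serum) · Doses – single dose, pinned · Also added – fluorescent fibronectin at 24 nM final · Schedule – 1 h cell attachment, overnight exposure to compound and label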
SKKanGAS inh = S. pyogenes SKKanGAS growth inhibitors in kanamycin, primary screen, streptokinase expression inhibitor project, SKKanGAS strain, BacTiter-Glo luminescence. 6 h. inhibition, % at 7.5 µM. 300,000 compounds, 1.3% hits. AID 1662, 2009;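 active = mean replicate score, as percent of positive control median, at least 50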;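 note: strain carries kanamycin resistance gene driven by streptokinase promoter and grows in 40 µg/ml kanamycin; loss of luminescence reflects streptokinase promoter inhibition or plain growth inhibition; 0% = median of DMSO wells and 100% = positive control at its reference dose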
An asterisk follows results filed as active; / = no result shown; ! = not active in a repeat.

SMILES	Rtt109 HAT inh	PfHsp90 yeast 2	PglD inh	CSC inhib	FN deposition inh	SKKanGAS inh
Cc1nnc(SCC2=C(C(=O)O)N3C(=O)[C@@H](NC(=O)Cn4cnnn4)[C@H]3SC2)s1	2	-6	-1	-12	/	105*!
CN1CCN(C(c2ccccn2)c2cc(Cl)c3cccnc3c2O)CC1 (centres undefined)	56*	103*	/	62	14	19
CCCn1c(=O)c(C(=O)NCc2ccccc2OC)c(O)c2ccccc21	-5	8	3	43	-2	1
Cc1cccc(OCCNc2cc(N3CCN(C)CC3)ccc2[N+](=O)[O-])c1	4	35	-14	80*	/	-2
C[C@@H]1CN([C@H](C)CO)C(=O)Cc2cc(NS(=O)(=O)c3ccccc3)ccc2O[C@H]1CN(C)S(=O)(=O)c1cccs1	/	/	3	/	/	/
C[C@@H]1CN([C@H](C)CO)C(=O)c2cccc(NC(=O)C3CCCCC3)c2O[C@H]1CN(C)C(=O)Nc1ccc2c(c1)OCO2	/	/	-1	/	/	/
O=C(Nc1ccc(Oc2cccc3ccccc23)cc1)c1ccco1	-1	1	-2	-13	/	79*
COc1cccc(/C=N/Nc2nc(Nc3ccc([N+](=O)[O-])cc3)nc(N3CCCC3)n2)c1O	-7	6	-4	/	11	73*
Cc1ccc(-c2nn(-c3ccccc3)cc2/C=C2\SC(=S)N(CC(=O)O)C2=O)cc1	3	32	-2	55	-4	55*
CC(C)(CN1CCN(C(c2ccccc2)c2ccccc2)CC1)NS(=O)(=O)c1ccccc1	1	-9	-1	98*	-4	-1
Oc1ccc(-c2csc(-c3c[nH]c4ccccc34)n2)c(O)c1	-10	-11	/	90*	17	45
CCOC(=O)c1cnc(-n2nc(C)cc2C)nc1Nc1cccc(C(=O)O)c1	10	/	-3	0	/	11
Cc1ccc(NC(=S)Nc2ccc(F)cc2)cc1C	50*	-3	-8	-7	7	1
COc1ccc(-c2oc3ccc(N4CCOCC4)cc3c2C#CCO)cc1	-3	9	8	97*	6	20
CC(=O)NC(c1ccc(C)cc1)c1cc(Cl)c2cccnc2c1O (centres undefined)	-1	115*	3	18	13	98*
Cc1ccc(S(=O)(=O)Nc2ccc3c(c2)C(=O)N([C@H](C)CO)C[C@@H](C)[C@H](CN(C)CC2CCCCC2)OCCCC[C@@H](C)O3)cc1	/	/	1	/	/	/
COc1ccc(-c2cc(C3CCN(C(=O)OC(C)(C)C)CC3)[nH]n2)cc1	-8	/	/	7	13	4
CC(C)CC#Cc1cnc2c(c1)C(=O)N([C@@H](C)CO)C[C@H](C)[C@H](CN(C)C(=O)c1cnccn1)O2	/	/	-7	/	-11	/
COCC(=O)Nc1ccc2c(c1)C(=O)N(C)C[C@H](OC)[C@H](C)CN(C(=O)C1CCCC1)[C@@H](C)CO2	/	/	2	/	-14	/
O=C(NNC(=S)NC(=O)c1ccc(Br)cc1)c1cccc([N+](=O)[O-])c1	0	-18	-6	6	2	102*
O=C(COc1ccccc1)Nc1nnc(-c2ccccc2Cl)o1	9	0	3	3	1	53*
CCOC(=O)N1CCN(S(=O)(=O)c2ccc(C(=O)NNc3nc4cc(C)cc(C)c4s3)cc2)CC1	10	-21	-4	103*	/	23
CCCCn1c(NC(=S)Nc2ccccc2)nc2ccccc21	7	-100	2	/	5	9
CC[C@H]1OC(=O)[C@H](C)[C@@H](O[C@H]2C[C@@](C)(OC)[C@@H](O)[C@H](C)O2)[C@H](C)[C@@H](O[C@@H]2O[C@H](C)C[C@H](N(C)C)[C@H]2O)[C@](C)(O)C[C@@H](C)C(=NOCOCCOC)[C@H](C)[C@@H](O)[C@]1(C)O	1	-15	-4	1	-3	107*
Oc1ccc(-c2cnc(-c3ccc(O)cc3)nc2)cc1	-7	6	-4	98*	-4	-10
SMILES	Rtt109 HAT inh	PfHsp90 yeast 2	PglD inh	CSC inhib	FN deposition inh	SKKanGAS inh
CN1CCN(c2ccc(C(=O)c3ccccc3)cc2[N+](=O)[O-])CC1	3	6	-6	83*	-1	-5
CCCCCn1c(CN2CCN(c3cc(Cl)ccc3C)CC2)nc2c1c(=O)[nH]c(=O)n2C	2	14	3	112*	2	86*
CC(=O)Nc1ccc(SCC(=O)c2cc(C)n(-c3ccccc3F)c2C)cc1	3	-46	0	87*	10	-6
CCOC(=O)c1ccc(NC(=O)c2nc[nH]c2C(=O)NC)cc1	2	13	4	19	0	7
COc1ccc(-c2nc(NC(C)=O)sc2-c2ccc(OC)cc2)cc1	0	-11	0	-3	-8	67*
Cc1ccc(C(=O)NCC(=O)OCC(=O)NC(C)C2CC3CCC2C3)cc1 (centres undefined)	51*	9	4	/	5	/
COc1cccc(S(=O)(=O)Nc2ccc3c(c2)OC[C@@H](C)N(Cc2ccccc2F)C[C@H](C)[C@H](OC)CN(C)C3=O)c1	/	/	-2	/	-2	/
C[C@H]1CCCCO[C@H](CN(C)CC2CC2)[C@@H](C)CN([C@@H](C)CO)C(=O)c2cc(NS(=O)(=O)c3ccc(F)cc3)ccc2O1	/	/	6	/	/	/
CN(C)C(=O)c1cccc(-c2ccccc2[C@@H]2[C@@H](CO)N(C(=O)C3CCC3)[C@H]2C#N)c1	/	/	/	/	-15	/
CCN=C1S/C(=C/c2ccc(-c3ccc(Cl)cc3C(=O)O)o2)C(=O)N1CC	/	4	/	-1	0	24
C[C@@H]1CN([C@H](C)CO)C(=O)c2cc(-c3ccccc3)cnc2O[C@@H]1CN(C)C(=O)Nc1ccccc1F	/	/	-1	/	-7	/
Cc1ccc(/C=C2/Sc3ccccc3N(CC(=O)NCC3CCCO3)C2=O)cc1 (centres undefined)	6	5	-3	-5	/	4
O=C1C(NS(=O)(=O)c2cccs2)=C(N2CCN(c3cccc(C(F)(F)F)c3)CC2)C(=O)c2ccccc21	-21	8	-6	37	/	55*
COc1ccc(-c2cc(C3CCN(c4ccc(C(C)=O)cc4[N+](=O)[O-])CC3)[nH]n2)cc1	-4	-180	-3	76*	6	83*
Nc1n[nH]c(C2CC2)c1N=Nc1ccc(Cl)c(Cl)c1	/	/	-7	41	3	82*
Cc1ccc(S(=O)(=O)N2C[C@@H](O)COC[C@H]3O[C@H](CC(=O)NCCN4CCCCC4)CC[C@@H]32)cc1	/	/	1	/	-13	/
